Blank lines part the entries; values can stand above or below the molecule they belong to.
How the values were obtained:
K562 cells = assay: 5-EU uridine salvage assay; type: cell-based; conditions: for %Inhibition at highest tested concentration (EU assay): K562 cells, 50 µM compound, 5-EU salvage
Method in brief: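 K562 cells, untreated or pre-treated with the DHODH inhibitor GSK983, were given 5-ethynyl-uridine (5-EU) with test compound at a fixed concentration (50 µM). Salvaged 5-EU incorporated into cellular RNA was detected with a fluorescent click probe. Dipyridamole (20 µM) served as the uridine-salvage inhibitor control.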

human UCK2 [1] = biological target: T1, human UCK2 (Homo sapiens, UniProt Q9BZX2); assay: ADP-Glo kinase assay for UCK2 activity; type: biochemical; conditions: for IC50 obtained from validation experiments: retested in the ADP-Glo assay, unit given
T1 sequence (Q9BZX2 1-261): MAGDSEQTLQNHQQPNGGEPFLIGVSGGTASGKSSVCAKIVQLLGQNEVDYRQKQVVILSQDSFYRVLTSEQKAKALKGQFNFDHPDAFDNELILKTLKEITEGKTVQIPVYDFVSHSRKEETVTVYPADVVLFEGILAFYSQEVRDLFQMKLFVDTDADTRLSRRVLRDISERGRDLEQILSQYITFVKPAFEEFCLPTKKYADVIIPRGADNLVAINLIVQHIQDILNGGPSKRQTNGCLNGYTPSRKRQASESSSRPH

A549 cells = assay: 5-EU uptake assay in A549 cells; type: cell-based
human UCK2 [2] = biological target: T1, human UCK2; type: biochemical; conditions: kinetic analysis
Method in brief: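 C-terminally His6-tagged human UCK2 was purified by Ni-NTA and then ion-exchange chromatography. UCK2-generated ADP was coupled through pyruvate kinase and lactate dehydrogenase, and NADH consumption was followed continuously at 340 nm. To determine the mode of inhibition, uridine or ATP was titrated at several fixed inhibitor concentrations, and Ki values were derived for each substrate.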

DNA polymerase kappa = conditions: read-out: IC50 DNA polymerase kappa; ref PubChem; cited from earlier work
DNA polymerase eta = conditions: read-out: IC50 DNA polymerase eta; ref PubChem; cited from earlier work
DNA polymerase beta = conditions: read-out: IC50 DNA polymerase beta; HTS hit; ref PubChem; cited from earlier work
CMPK1 = biological target: T2, CMPK1 (Homo sapiens, UniProt P30085); assay: ADP-Glo screen for CMPK1; type: biochemical; conditions: analogous ADP-Glo screen
T2 sequence (P30085 1-196): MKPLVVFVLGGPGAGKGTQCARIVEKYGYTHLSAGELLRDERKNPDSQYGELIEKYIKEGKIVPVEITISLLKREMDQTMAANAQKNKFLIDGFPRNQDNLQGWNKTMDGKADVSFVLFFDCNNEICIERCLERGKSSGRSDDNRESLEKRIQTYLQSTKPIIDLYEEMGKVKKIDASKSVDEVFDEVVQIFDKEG

DNA polymerase iota = conditions: read-out: IC50 DNA polymerase iota; HTS hit; ref PubChem; cited from earlier work
[3] = substrate: O=c1ccn([C@@H]2O[C@H](CO)[C@@H](O)[C@H]2O)c(=O)[nH]1; assay: ADP-Glo kinase assay for UCK2 activity; type: biochemical, human; conditions: other: steady state conditions, named substrate varied

Molecule: Cc1ccc(-c2nc3c(c(SCC(=O)Nc4ccccc4)n2)Cc2cccc(C)c2O3)cc1 [20874830–1]
- %Inhibition at highest tested concentration (EU assay) (K562 cells): No inhibition

Molecule: O=C(CSCn1[nH]nc2c(=O)nc(Cc3ccc(F)cc3)nc1-2)Nc1ccc(F)cc1 [135546734–2]
- IC50 obtained from validation experiments (human UCK2 [1]): completely inactive

Molecule: Nc1ncnc2c1ncn2[C@@H]1O[C@H](COP(=O)(O)OP(=O)(O)OP(=O)(O)O)[C@@H](O)[C@H]1O [ATP]
- Km (human UCK2 [1]; read-out: KM (UCK2 substrate), steady state conditions, named substrate varied): 61 ± 1 µM

Molecule: OCCN(CCO)c1nc(N2CCCCC2)c2nc(N(CCO)CCO)nc(N3CCCCC3)c2n1 [Dipyridamole, dipyridamole]
- Inhibition of 5-EU uptake (A549 cells): inhibits 5-EU uptake in a dose-dependent manner

Molecule: O=C(N[C@@H]1CCCc2c1[nH]c1ccc(Cl)cc21)c1ccccn1 [GSK983, reference compound]
- Effect on uridine salvage (5-EU assay) (K562 cells; K562 cells treated with GSK983 vs untreated): significantly increased uridine salvage

B1: human UCK2 (Homo sapiens) (protein)
chain: MAGDSEQTLQNHQQPNGGEPFLIGVSGGTASGKSSVCAKIVQLLGQNEVDYRQKQVVILSQDSFYRVLTSEQKAKALKGQFNFDHPDAFDNELILKTLKEITEGKTVQIPVYDFVSHSRKEETVTVYPADVVLFEGILAFYSQEVRDLFQMKLFVDTDADTRLSRRVLRDISERGRDLEQILSQYITFVKPAFEEFCLPTKKYADVIIPRGADNLVAINLIVQHIQDILNGGPSKRQTNGCLNGYTPSRKRQASESSSRPH
- Km [3]: 62 ± 5 µM

Now from value to molecule, other results behind:

- IC50 obtained from validation experiments (human UCK2 [1]): completely inactive
Molecule: COc1cccc(NC(=O)CSCn2[nH]nc3c(=O)nc(Cc4ccc(F)cc4)nc2-3)c1 [135546734–3]
- %Inhibition at highest tested concentration (EU assay) (K562 cells): No inhibition

- Mode of inhibition with respect to uridine and ATP (human UCK2 [2]): primarily non-competitive
Molecule: Cc1ccc(-c2nc3c(c(SCC(=O)Nc4cccc(C(=O)O)c4)n2)Cc2cccc(C)c2O3)cc1 [compound 20874830]

- Mode of inhibition with respect to uridine and ATP (human UCK2 [2]): non-competitive
Molecule: O=C(CSc1nc2n(-c3ccc(F)cc3)[nH]cc-2c(=O)n1)Nc1ccc(Br)cc1 [compound 135416439]
- IC50 (DNA polymerase kappa): 16 µM
- IC50 (DNA polymerase eta): 56 µM

- Mode of inhibition with respect to uridine and ATP (human UCK2 [2]): similarly non-competitive
- Inhibition of CMPK1 (CMPK1): no inhibition
Molecule: Cc1cc(C)cc(NC(=O)CSCn2[nH]nc3c(=O)nc(Cc4ccc(F)cc4)nc2-3)c1 [compound 135546734]
- IC50 (DNA polymerase beta): 40 µM
- inhibition at 50 µM (K562 cells; Homo sapiens, K562, read-out: %Inhibition at highest tested concentration (EU assay), K562 cells, 50 µM compound, 5-EU salvage): ~40%
- IC50 (DNA polymerase eta): 79 µM
- IC50 (DNA polymerase iota): 79 µM
